Results published in ChEMBL document CHEMBL1125740, “Heterocyclic quinones. 17. A new in vivo active antineoplastic drug: 6,7-bis(1-aziridinyl)-4-[[3-(N,N-dimethylamino)propyl]amino]-5,8- quinazolinedione” (J Med Chem, 1991).

Legend:
P388 [1] = experiment: Compound was evaluated in vivo for antitumor activity after intraperitoneal administration against P388 (1303) for change in body weight at an optimal dose of 0.75 mg/kg/injection; format: functional, Mus musculus
P388 [2] = experiment: Compound was evaluated in vivo for antitumor activity after intraperitoneal administration against P388/L-PAM(12) for change in body weight at an optimal dose of 0.75 mg/kg/injection; format: functional, Mus musculus
[3] = Compound was evaluated in vivo for antitumor activity against Glasgow osteogenic sarcoma after injecting the compound intravenously for percent T/C (value in parentheses indicates the day of evaluation); format: functional, Mus musculus
P388 [4] = experiment: Compound was evaluated in vivo for antitumor activity after intraperitoneal administration against P388 (1313) for median day of death at an optimal dose of 0.25 mg/kg/injection; format: functional, Mus musculus
L1210 [5] = experiment: Compound was evaluated in vivo for antitumor activity after intraperitoneal administration against L1210(935) for tumor free survivors at an optimal dose of 0.1 mg/kg/injection at 1-4 day schedule.; format: functional, Mus musculus
Summary of the method: (§1)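 L1210 leukemia, maintained in DBA/2 mice, was given ip as 10⁵ cells on day 0 to F1 hybrid or strain-of-origin mice over 18 g, in groups of 8. Dosing was ip from day 1, and mortality was checked daily. Median day of death counts dying mice only. %ILS = 100×(treated − control median day of death)/control median. Tumor-free survivors were counted on day 60. Weight change is g/mouse at nadir.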

L1210 [6] = experiment: Compound was evaluated in vivo for antitumor activity after intraperitoneal administration against L1210(935)for change in body weight at an optimal dose of 0.125 mg/kg/injection at 1,4,7,11day schedule.; format: functional, Mus musculus; summary of the method: as §1
P388 [7] = experiment: Compound was evaluated in vivo for antitumor activity after intraperitoneal administration against P388/L-PAM(14) for total dose at an optimal dose of 0.5 mg/kg/injection at 1,4,7,11 day schedule.; format: functional, Mus musculus
P388 [8] = experiment: Compound was evaluated in vivo for antitumor activity after intraperitoneal administration against P388/L-PAM(14) for tumor free survivors at an optimal dose of 1 mg/kg/injection; format: functional, Mus musculus
P388 [9] = experiment: Compound was evaluated in vivo for antitumor activity after intraperitoneal administration against P388/L-PAM(14) for total dose at an optimal dose of 0.1 mg/kg/injection at 1,2,3,4 day schedule.; format: functional, Mus musculus
P388 [10] = experiment: Compound was evaluated in vivo for antitumor activity after intraperitoneal administration against P388/L-PAM(14) for mortality range at an optimal dose of 0.125 mg/kg/injection at 1,4,7,11 day schedule.; format: functional, Mus musculus
L1210 [11] = experiment: Compound was evaluated in vivo for antitumor activity after intraperitoneal administration against L1210(935) for median day of death at an optimal dose of 0.2 mg/kg/injection at 1-4 day schedule.; format: functional, Mus musculus; summary of the method: as §1
P388 [12] = experiment: Compound was evaluated in vivo for antitumor activity after intraperitoneal administration against P388/L-PAM(14) for median day of death at an optimal dose of 0.5 mg/kg/injection at 1,4,7,11 day schedule.; format: functional, Mus musculus
B16 [13] = experiment: Compound was evaluated in vivo for antitumor activity against B16 melanoma 1 after injecting the compound intravenously for toxicity related death.; format: functional, Mus musculus
P388 [14] = experiment: Compound was evaluated in vivo for antitumor activity after intraperitoneal administration against P388/L-PAM(14) for tumor free survivors at an optimal dose of 0.125 mg/kg/injection at 1,4,7,11 day schedule.; format: functional, Mus musculus
P388 [15] = experiment: Compound was evaluated in vivo for antitumor activity after intraperitoneal administration against P388 (1313) for total dose at an optimal dose of 0.25 mg/kg/injection; format: functional, Mus musculus
P388 [16] = experiment: Compound was evaluated in vivo for antitumor activity after intraperitoneal administration against P388 (1303) for median day of death at an optimal dose of 0.75 mg/kg/injection; format: functional, Mus musculus
P388 [17] = experiment: Compound was evaluated in vivo for antitumor activity after intraperitoneal administration against P388 (1313) for tumor free survivors at an optimal dose of 0.5 mg/kg/injection on day 60; format: functional, Mus musculus
M5076 = experiment: Compound was evaluated in vivo for antitumor activity against M5076 after injecting the compound intravenously for optimal dose; format: functional, Mus musculus
P388 [18] = experiment: Compound was evaluated in vivo for antitumor activity after intraperitoneal administration against P388/L-PAM(14) for change in body weight at an optimal dose of 0.2 mg/kg/injection at 1,2,3,4 day schedule.; format: functional, Mus musculus
P388 [19] = experiment: Compound was evaluated in vivo for antitumor activity after intraperitoneal administration against P388/L-PAM(14) for tumor free survivors at an optimal dose of 0.1 mg/kg/injection at 1,2,3,4 day schedule.; format: functional, Mus musculus
P388 [20] = experiment: Compound was evaluated in vivo for antitumor activity after intraperitoneal administration against P388 (1313) for change in body weight at an optimal dose of 0.4 mg/kg/injection; format: functional, Mus musculus
P388 [21] = experiment: Compound was evaluated in vivo for antitumor activity after intraperitoneal administration against P388 (1313) for tumor free survivors at an optimal dose of 0.4 mg/kg/injection; format: functional, Mus musculus
P388 [22] = experiment: Compound was evaluated in vivo for antitumor activity after intraperitoneal administration against P388/L-PAM(14) for tumor free survivors at an optimal dose of 0.4 mg/kg/injection at 1,2,3,4 day schedule.; format: functional, Mus musculus
P388 [23] = experiment: Compound was evaluated in vivo for antitumor activity after intraperitoneal administration against P388/L-PAM(14) for median day of death at an optimal dose of 0.1 mg/kg/injection at 1,2,3,4 day schedule.; format: functional, Mus musculus
L1210 [24] = experiment: Compound was evaluated in vivo for antitumor activity after intraperitoneal administration against L1210(935) for median day of death at an optimal dose of 0.1 mg/kg/injection at 1-4 day schedule.; format: functional, Mus musculus; summary of the method: as §1
P388 [25] = experiment: Compound was evaluated in vivo for antitumor activity after intraperitoneal administration against P388 (1303) for % increase in life span at an optimal dose of 0.75 mg/kg/injection; format: functional; conditions: Mus musculus, P388, ip
P388 [26] = experiment: Compound was evaluated in vivo for antitumor activity after intraperitoneal administration against P388/L-PAM(12) for total dose at an optimal dose of 0.75 mg/kg/injection; format: functional, Mus musculus
P388 [27] = experiment: Compound was evaluated in vivo for antitumor activity after intraperitoneal administration against P388/L-PAM(14) for change in body weight at an optimal dose of 0.1 mg/kg/injection at 1,2,3,4 day schedule.; format: functional, Mus musculus
B16 [28] = experiment: Compound was evaluated in vivo for antitumor activity against B16 melanoma 2 after injecting the compound intravenously for toxicity related death.; format: functional, Mus musculus
P388 [29] = experiment: Compound was evaluated in vivo for antitumor activity after intraperitoneal administration against P388 (1313) for change in body weight at an optimal dose of 0.2 mg/kg/injection; format: functional, Mus musculus
L1210 [30] = experiment: Compound was evaluated in vivo for antitumor activity after intraperitoneal administration against L1210(935)for change in body weight at an optimal dose of 0.5 mg/kg/injection at 1,4,7,11day schedule.; format: functional, Mus musculus; summary of the method: as §1
L1210 [31] = experiment: Compound was evaluated in vivo for antitumor activity after intraperitoneal administration against L1210(935) for mortality range at an optimal dose of 0.125 mg/kg/injection at 1,4,7,11day schedule.; format: functional, Mus musculus; summary of the method: as §1
L1210 [32] = experiment: Compound was evaluated in vivo for antitumor activity after intraperitoneal administration against L1210(935) for total dose at an optimal dose of 0.1 mg/kg/injection at 1-4 day schedule.; format: functional, Mus musculus; summary of the method: as §1

**Q.** What does the source list for `CN(C)CCCNc1ncnc2c1C(=O)C(N1CC1)=C(N1CC1)C2=O`?
**A.** Change in body weight (P388 [1]): 3.2 g mouse-1; Change in body weight (P388 [2]): -1 g mouse-1; T/C [3]: 0%; Median day of death (P388 [4]): 19; Survivors (L1210 [5]): 0; Change in body weight (L1210 [6]): 2.7 g mouse-1; Total dose (P388 [7]): 2 mg/kg; Survivors (P388 [8]): 0; Total dose (P388 [9]): 0.4 mg/kg; Mortality (P388 [10]): 27 days; Median day of death (L1210 [11]): 14; Median day of death (P388 [12]): 22.5; Toxicity (B16 [13]): 0; Survivors (P388 [14]): 0; Optimal dose (P388 [15]): 1 mg/kg; Median day of death (P388 [16]): 18.5; Survivors (P388 [17]): 0; Optimal dose (M5076): 1 mg/kg; Change of weight (P388 [18]): 1.7 g mouse-1; Survivors (P388 [19]): 0; Change in body weight (P388 [20]): -0.9 g mouse-1; Survivors (P388 [21]): 1; Survivors (P388 [22]): 0; Median day of death (P388 [23]): 14; Median day of death (L1210 [24]): 14; ILS at 0.75 mg/kg (P388 [25]): 68%; Optimal dose (P388 [26]): 0.75 mg/kg; Change in body weight (P388 [27]): 0.5 g mouse-1; Toxicity (B16 [28]): 0; Change in body weight (P388 [29]): 1.3 g mouse-1; Change in body weight (L1210 [30]): 1.1 g mouse-1; Mortality (L1210 [31]): 14 days; Total dose (L1210 [32]): 0.4 mg/kg
